Reference: ChEMBL document CHEMBL3734675, “Synthesis, antimycobacterial and antibacterial activity of fluoroquinolone derivatives containing an 3-alkoxyimino-4-(cyclopropylanimo)methylpyrrolidine moiety” (2015)
In brackets after ≈: the same amount, converted by molar mass.

What was measured:
Assay type in all cases: functional
Staphylococcus aureus [1] = assay: Antibacterial activity against methicillin-sensitive Staphylococcus aureus 14-3 after 18 to 24 hrs by two-fold serial dilution method
Method in brief: (§1)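 Twofold serial dilution in agar media against Gram-positive and Gram-negative strains. Plates incubated at 35 °C for 18–24 h. MIC read as the lowest compound concentration giving complete inhibition of bacterial growth.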

Enterococcus faecalis [2] = assay: Antibacterial activity against Enterococcus faecalis 14-1 after 18 to 24 hrs by two-fold serial dilution method; method in brief: as §1
Enterococcus faecalis [3] = assay: Antibacterial activity against Enterococcus faecalis 14-2 after 18 to 24 hrs by two-fold serial dilution method; method in brief: as §1
Klebsiella pneumoniae [4] = assay: Antibacterial activity against Klebsiella pneumoniae 14-2 after 18 to 24 hrs by two-fold serial dilution method; method in brief: as §1
[5] = test system: Staphylococcus epidermidis; assay: Antibacterial activity against methicillin-resistant Staphylococcus epidermidis 14-37 after 18 to 24 hrs by two-fold serial dilution method
Method in brief: (§2)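 Agar media, standard twofold serial dilution. MIC is the lowest concentration giving complete inhibition of bacterial growth after incubation at 35 °C for 18–24 h. Ciprofloxacin and levofloxacin were run as comparators.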

Staphylococcus aureus [6] = assay: Antibacterial activity against methicillin-resistant Staphylococcus aureus 14-4 after 18 to 24 hrs by two-fold serial dilution method; method in brief: as §2
Staphylococcus aureus [7] = assay: Antibacterial activity against methicillin-sensitive Staphylococcus aureus 14-1 after 18 to 24 hrs by two-fold serial dilution method; method in brief: as §1
Pseudomonas aeruginosa [8] = assay: Antibacterial activity against Pseudomonas aeruginosa 14-9 after 18 to 24 hrs by two-fold serial dilution method; method in brief: as §1
Pseudomonas aeruginosa [9] = assay: Antibacterial activity against Pseudomonas aeruginosa 14-15 after 18 to 24 hrs by two-fold serial dilution method; method in brief: as §1
Enterococcus faecium [10] = assay: Antibacterial activity against Enterococcus faecium 14-6 after 18 to 24 hrs by two-fold serial dilution method; method in brief: as §1
Staphylococcus aureus [11] = assay: Antibacterial activity against methicillin-resistant Staphylococcus aureus 14-5 after 18 to 24 hrs by two-fold serial dilution method; method in brief: as §2
[12] = test system: Staphylococcus epidermidis; assay: Antibacterial activity against methicillin-resistant Staphylococcus epidermidis 14-39 after 18 to 24 hrs by two-fold serial dilution method; method in brief: as §2
Pseudomonas aeruginosa [13] = assay: Antibacterial activity against Pseudomonas aeruginosa ATCC 27853 after 18 to 24 hrs by two-fold serial dilution method; method in brief: as §1
Klebsiella pneumoniae [14] = assay: Antibacterial activity against Klebsiella pneumoniae 14-1 after 18 to 24 hrs by two-fold serial dilution method; method in brief: as §1
[15] = test system: Staphylococcus epidermidis; assay: Antibacterial activity against methicillin-resistant Staphylococcus epidermidis 14-21 after 18 to 24 hrs by two-fold serial dilution method; method in brief: as §2
Escherichia coli [16] = assay: Antibacterial activity against Escherichia coli ATCC 25922 after 18 to 24 hrs by two-fold serial dilution method; method in brief: as §1
Klebsiella pneumoniae [17] = assay: Antibacterial activity against Klebsiella pneumoniae 14-4 after 18 to 24 hrs by two-fold serial dilution method; method in brief: as §1
Streptococcus pneumoniae = assay: Antibacterial activity against methicillin-resistant Streptococcus pneumoniae ATCC 19615 after 18 to 24 hrs by two-fold serial dilution method; method in brief: as §2
Escherichia coli [18] = assay: Antibacterial activity against extended-spectrum beta-lactamase producing Escherichia coli 14-2 after 18 to 24 hrs by two-fold serial dilution method; method in brief: as §1
Enterococcus faecium [19] = assay: Antibacterial activity against Enterococcus faecium 14-5 after 18 to 24 hrs by two-fold serial dilution method; method in brief: as §1
[20] = test system: Staphylococcus epidermidis; assay: Antibacterial activity against methicillin-sensitive Staphylococcus epidermidis 14-2 after 18 to 24 hrs by two-fold serial dilution method; method in brief: as §1
Klebsiella pneumoniae [21] = assay: Antibacterial activity against extended-spectrum beta-lactamase producing Klebsiella pneumoniae 14-19 after 18 to 24 hrs by two-fold serial dilution method; method in brief: as §1
Escherichia coli [22] = assay: Antibacterial activity against Escherichia coli 14-1 after 18 to 24 hrs by two-fold serial dilution method; method in brief: as §1
Pseudomonas aeruginosa [23] = assay: Antibacterial activity against Pseudomonas aeruginosa 14-14 after 18 to 24 hrs by two-fold serial dilution method; method in brief: as §1
Klebsiella pneumoniae [24] = assay: Antibacterial activity against extended-spectrum beta-lactamase producing Klebsiella pneumoniae 14-18 after 18 to 24 hrs by two-fold serial dilution method; method in brief: as §1
[25] = test system: Staphylococcus epidermidis; assay: Antibacterial activity against methicillin-resistant Staphylococcus epidermidis 14-22 after 18 to 24 hrs by two-fold serial dilution method; method in brief: as §2
Pseudomonas aeruginosa [26] = assay: Antibacterial activity against Pseudomonas aeruginosa 14-16 after 18 to 24 hrs by two-fold serial dilution method; method in brief: as §1
Klebsiella pneumoniae [27] = assay: Antibacterial activity against Klebsiella pneumoniae 14-3 after 18 to 24 hrs by two-fold serial dilution method; method in brief: as §1
Escherichia coli [28] = assay: Antibacterial activity against extended-spectrum beta-lactamase producing Escherichia coli 14-1 after 18 to 24 hrs by two-fold serial dilution method; method in brief: as §1
Staphylococcus aureus [29] = assay: Antibacterial activity against methicillin-sensitive Staphylococcus aureus 14-4 after 18 to 24 hrs by two-fold serial dilution method; method in brief: as §1
[30] = test system: Mycobacterium tuberculosis; assay: Antimycobacterial activity against Mycobacterium tuberculosis H37Rv ATCC 27294 incubated for 7 days by microplate Alamar Blue assay; conditions: H37Rv ATCC 27294, 168 h
Method in brief: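 Fluorescence read-out. MIC is the lowest concentration that reduces fluorescence by at least 90% relative to the mean of replicate bacterium-only controls. Isoniazid and rifampicin were included as reference drugs.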

Klebsiella pneumoniae [31] = assay: Antibacterial activity against extended-spectrum beta-lactamase producing Klebsiella pneumoniae 14-17 after 18 to 24 hrs by two-fold serial dilution method; method in brief: as §1
Escherichia coli [32] = assay: Antibacterial activity against Escherichia coli 14-2 after 18 to 24 hrs by two-fold serial dilution method; method in brief: as §1
Staphylococcus aureus [33] = assay: Antibacterial activity against Staphylococcus aureus CMCC 26003 after 18 to 24 hrs by two-fold serial dilution method; method in brief: as §1
Enterococcus faecium [34] = assay: Antibacterial activity against Enterococcus faecium 14-2 after 18 to 24 hrs by two-fold serial dilution method; method in brief: as §1

Structure (SMILES)	MIC (Staphylococcus aureus [1]) [µg/mL]	MIC (Enterococcus faecalis [2]) [µg/mL]	MIC (Enterococcus faecalis [3]) [µg/mL]	MIC (Klebsiella pneumoniae [4]) [µg/mL]	MIC [5] [µg/mL]	MIC (Staphylococcus aureus [6]) [µg/mL]	MIC (Staphylococcus aureus [7]) [µg/mL]	MIC (Pseudomonas aeruginosa [8]) [µg/mL]	MIC (Pseudomonas aeruginosa [9]) [µg/mL]	MIC (Enterococcus faecium [10]) [µg/mL]	MIC (Staphylococcus aureus [11]) [µg/mL]	MIC [12] [µg/mL]	MIC (Pseudomonas aeruginosa [13]) [µg/mL]	MIC (Klebsiella pneumoniae [14]) [µg/mL]	MIC [15] [µg/mL]	MIC (Escherichia coli [16]) [µg/mL]	MIC (Klebsiella pneumoniae [17]) [µg/mL]	MIC (Streptococcus pneumoniae) [µg/mL]	MIC (Escherichia coli [18]) [µg/mL]	MIC (Enterococcus faecium [19]) [µg/mL]	other results
CCO/N=C1/CN(c2c(F)cc3c(=O)c(C(=O)O)cn4c3c2OC[C@@H]4C)CC1(C)CNC1CC1 (stereo not given in full)	0.03 (≈ 0.0635 µM)	32 (≈ 67.7 µM)	1 (≈ 2.12 µM)	64 (≈ 135 µM)	4 (≈ 8.47 µM)	64 (≈ 135 µM)	4 (≈ 8.47 µM)	64 (≈ 135 µM)	64 (≈ 135 µM)	16 (≈ 33.9 µM)	16 (≈ 33.9 µM)	8 (≈ 16.9 µM)	64 (≈ 135 µM)	64 (≈ 135 µM)	8 (≈ 16.9 µM)	2 (≈ 4.23 µM)	> 128	0.25 (≈ 0.529 µM)	> 128	4 (≈ 8.47 µM)	MIC [20]: 32 µg/mL (≈ 67.7 µM); MIC (Klebsiella pneumoniae [21]): 32 µg/mL (≈ 67.7 µM); MIC (Escherichia coli [22]): > 128 µg/mL; MIC (Pseudomonas aeruginosa [23]): 128 µg/mL (≈ 271 µM); MIC (Klebsiella pneumoniae [24]): 32 µg/mL (≈ 67.7 µM); MIC [25]: 8 µg/mL (≈ 16.9 µM); MIC (Pseudomonas aeruginosa [26]): 64 µg/mL (≈ 135 µM); MIC (Klebsiella pneumoniae [27]): > 128 µg/mL; MIC (Escherichia coli [28]): 8 µg/mL (≈ 16.9 µM); MIC (Staphylococcus aureus [29]): 0.06 µg/mL (≈ 0.127 µM); MIC90 [30]: 2.76 µg/mL (≈ 5.84 µM); MIC (Klebsiella pneumoniae [31]): 32 µg/mL (≈ 67.7 µM); MIC (Escherichia coli [32]): > 128 µg/mL; MIC (Staphylococcus aureus [33]): < 0.008 µg/mL; MIC (Enterococcus faecium [34]): 16 µg/mL (≈ 33.9 µM)
Nc1nc(-n2cc(C(=O)O)c(=O)c3cc(F)c(N4C/C(=N/OCc5ccccc5)C(CNC5CC5)C4)nc32)c(F)cc1F (stereo not given)	32 (≈ 53.9 µM)	64 (≈ 108 µM)	8 (≈ 13.5 µM)	128 (≈ 216 µM)	128 (≈ 216 µM)	64 (≈ 108 µM)	16 (≈ 27 µM)	128 (≈ 216 µM)	128 (≈ 216 µM)	128 (≈ 216 µM)	8 (≈ 13.5 µM)	64 (≈ 108 µM)	128 (≈ 216 µM)	64 (≈ 108 µM)	64 (≈ 108 µM)	8 (≈ 13.5 µM)	> 128	16 (≈ 27 µM)	> 128	64 (≈ 108 µM)	MIC [20]: 128 µg/mL (≈ 216 µM); MIC (Klebsiella pneumoniae [21]): 128 µg/mL (≈ 216 µM); MIC (Escherichia coli [22]): > 128 µg/mL; MIC (Pseudomonas aeruginosa [23]): 128 µg/mL (≈ 216 µM); MIC (Klebsiella pneumoniae [24]): > 128 µg/mL; MIC [25]: 128 µg/mL (≈ 216 µM); MIC (Pseudomonas aeruginosa [26]): 128 µg/mL (≈ 216 µM); MIC (Klebsiella pneumoniae [27]): > 128 µg/mL; MIC (Escherichia coli [28]): 64 µg/mL (≈ 108 µM); MIC (Staphylococcus aureus [29]): 32 µg/mL (≈ 53.9 µM); MIC90 [30]: > 32 µg/mL; MIC (Klebsiella pneumoniae [31]): 128 µg/mL (≈ 216 µM); MIC (Escherichia coli [32]): > 128 µg/mL; MIC (Staphylococcus aureus [33]): 0.015 µg/mL (≈ 0.0253 µM); MIC (Enterococcus faecium [34]): 64 µg/mL (≈ 108 µM)
CC1(CNC2CC2)CN(c2nc3c(cc2F)c(=O)c(C(=O)O)cn3-c2nc(N)c(F)cc2F)C/C1=N/OCc1ccccc1 (stereo not given)	8 (≈ 13.2 µM)	32 (≈ 52.7 µM)	16 (≈ 26.3 µM)	> 128	64 (≈ 105 µM)	16 (≈ 26.3 µM)	16 (≈ 26.3 µM)	128 (≈ 211 µM)	128 (≈ 211 µM)	128 (≈ 211 µM)	32 (≈ 52.7 µM)	128 (≈ 211 µM)	128 (≈ 211 µM)	> 128	32 (≈ 52.7 µM)	64 (≈ 105 µM)	> 128	8 (≈ 13.2 µM)	> 128	> 128	MIC [20]: 64 µg/mL (≈ 105 µM); MIC (Klebsiella pneumoniae [21]): > 128 µg/mL; MIC (Escherichia coli [22]): > 128 µg/mL; MIC (Pseudomonas aeruginosa [23]): 128 µg/mL (≈ 211 µM); MIC (Klebsiella pneumoniae [24]): > 128 µg/mL; MIC [25]: 128 µg/mL (≈ 211 µM); MIC (Pseudomonas aeruginosa [26]): > 128 µg/mL; MIC (Klebsiella pneumoniae [27]): 128 µg/mL (≈ 211 µM); MIC (Escherichia coli [28]): > 128 µg/mL; MIC (Staphylococcus aureus [29]): 4 µg/mL (≈ 6.58 µM); MIC90 [30]: 16 µg/mL (≈ 26.3 µM); MIC (Klebsiella pneumoniae [31]): > 128 µg/mL; MIC (Escherichia coli [32]): > 128 µg/mL; MIC (Staphylococcus aureus [33]): 1 µg/mL (≈ 1.65 µM); MIC (Enterococcus faecium [34]): 32 µg/mL (≈ 52.7 µM)
